Assay results: ChEMBL document CHEMBL2029238, “Contribution of phosphates and adenine to the potency of adenophostins at the IP₃ receptor: synthesis of all possible bisphosphates of adenophostin A” (J Med Chem, 2012)

What was measured:
Type in all cases: functional, cell-based
[1] = biological target: Inositol 1,4,5-trisphosphate-gated calcium channel ITPR1 (Rattus norvegicus, UniProt P29994); test: Agonist activity at rat IP3R1 expressed in chicken DT40 cells assessed as induction of Ca2+ release
Procedure, shortened: (§1)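 DT40 cells stably expressing only rat IP3R1 loaded with Mag-fluo-4AM (20 μM, 1 h, 20 °C). Permeabilized with saponin (10 μg/mL, 4 min, 37 °C), then washed in Mg2+-free cytosol-like medium (~200 nM free Ca2+, pH 7.0). ER Ca2+ loaded with 1.5 mM Mg-ATP for 150 s before ligand addition.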

[2] = biological target: Inositol 1,4,5-trisphosphate-gated calcium channel ITPR1 (Rattus norvegicus) (UniProt P29994); test: Agonist activity at rat IP3R1 expressed in chicken DT40 cells assessed as Ca2+ release relative to control
Chain of Inositol 1,4,5-trisphosphate-gated calcium channel ITPR1 (Rattus norvegicus) (P29994 whole entry, looked up): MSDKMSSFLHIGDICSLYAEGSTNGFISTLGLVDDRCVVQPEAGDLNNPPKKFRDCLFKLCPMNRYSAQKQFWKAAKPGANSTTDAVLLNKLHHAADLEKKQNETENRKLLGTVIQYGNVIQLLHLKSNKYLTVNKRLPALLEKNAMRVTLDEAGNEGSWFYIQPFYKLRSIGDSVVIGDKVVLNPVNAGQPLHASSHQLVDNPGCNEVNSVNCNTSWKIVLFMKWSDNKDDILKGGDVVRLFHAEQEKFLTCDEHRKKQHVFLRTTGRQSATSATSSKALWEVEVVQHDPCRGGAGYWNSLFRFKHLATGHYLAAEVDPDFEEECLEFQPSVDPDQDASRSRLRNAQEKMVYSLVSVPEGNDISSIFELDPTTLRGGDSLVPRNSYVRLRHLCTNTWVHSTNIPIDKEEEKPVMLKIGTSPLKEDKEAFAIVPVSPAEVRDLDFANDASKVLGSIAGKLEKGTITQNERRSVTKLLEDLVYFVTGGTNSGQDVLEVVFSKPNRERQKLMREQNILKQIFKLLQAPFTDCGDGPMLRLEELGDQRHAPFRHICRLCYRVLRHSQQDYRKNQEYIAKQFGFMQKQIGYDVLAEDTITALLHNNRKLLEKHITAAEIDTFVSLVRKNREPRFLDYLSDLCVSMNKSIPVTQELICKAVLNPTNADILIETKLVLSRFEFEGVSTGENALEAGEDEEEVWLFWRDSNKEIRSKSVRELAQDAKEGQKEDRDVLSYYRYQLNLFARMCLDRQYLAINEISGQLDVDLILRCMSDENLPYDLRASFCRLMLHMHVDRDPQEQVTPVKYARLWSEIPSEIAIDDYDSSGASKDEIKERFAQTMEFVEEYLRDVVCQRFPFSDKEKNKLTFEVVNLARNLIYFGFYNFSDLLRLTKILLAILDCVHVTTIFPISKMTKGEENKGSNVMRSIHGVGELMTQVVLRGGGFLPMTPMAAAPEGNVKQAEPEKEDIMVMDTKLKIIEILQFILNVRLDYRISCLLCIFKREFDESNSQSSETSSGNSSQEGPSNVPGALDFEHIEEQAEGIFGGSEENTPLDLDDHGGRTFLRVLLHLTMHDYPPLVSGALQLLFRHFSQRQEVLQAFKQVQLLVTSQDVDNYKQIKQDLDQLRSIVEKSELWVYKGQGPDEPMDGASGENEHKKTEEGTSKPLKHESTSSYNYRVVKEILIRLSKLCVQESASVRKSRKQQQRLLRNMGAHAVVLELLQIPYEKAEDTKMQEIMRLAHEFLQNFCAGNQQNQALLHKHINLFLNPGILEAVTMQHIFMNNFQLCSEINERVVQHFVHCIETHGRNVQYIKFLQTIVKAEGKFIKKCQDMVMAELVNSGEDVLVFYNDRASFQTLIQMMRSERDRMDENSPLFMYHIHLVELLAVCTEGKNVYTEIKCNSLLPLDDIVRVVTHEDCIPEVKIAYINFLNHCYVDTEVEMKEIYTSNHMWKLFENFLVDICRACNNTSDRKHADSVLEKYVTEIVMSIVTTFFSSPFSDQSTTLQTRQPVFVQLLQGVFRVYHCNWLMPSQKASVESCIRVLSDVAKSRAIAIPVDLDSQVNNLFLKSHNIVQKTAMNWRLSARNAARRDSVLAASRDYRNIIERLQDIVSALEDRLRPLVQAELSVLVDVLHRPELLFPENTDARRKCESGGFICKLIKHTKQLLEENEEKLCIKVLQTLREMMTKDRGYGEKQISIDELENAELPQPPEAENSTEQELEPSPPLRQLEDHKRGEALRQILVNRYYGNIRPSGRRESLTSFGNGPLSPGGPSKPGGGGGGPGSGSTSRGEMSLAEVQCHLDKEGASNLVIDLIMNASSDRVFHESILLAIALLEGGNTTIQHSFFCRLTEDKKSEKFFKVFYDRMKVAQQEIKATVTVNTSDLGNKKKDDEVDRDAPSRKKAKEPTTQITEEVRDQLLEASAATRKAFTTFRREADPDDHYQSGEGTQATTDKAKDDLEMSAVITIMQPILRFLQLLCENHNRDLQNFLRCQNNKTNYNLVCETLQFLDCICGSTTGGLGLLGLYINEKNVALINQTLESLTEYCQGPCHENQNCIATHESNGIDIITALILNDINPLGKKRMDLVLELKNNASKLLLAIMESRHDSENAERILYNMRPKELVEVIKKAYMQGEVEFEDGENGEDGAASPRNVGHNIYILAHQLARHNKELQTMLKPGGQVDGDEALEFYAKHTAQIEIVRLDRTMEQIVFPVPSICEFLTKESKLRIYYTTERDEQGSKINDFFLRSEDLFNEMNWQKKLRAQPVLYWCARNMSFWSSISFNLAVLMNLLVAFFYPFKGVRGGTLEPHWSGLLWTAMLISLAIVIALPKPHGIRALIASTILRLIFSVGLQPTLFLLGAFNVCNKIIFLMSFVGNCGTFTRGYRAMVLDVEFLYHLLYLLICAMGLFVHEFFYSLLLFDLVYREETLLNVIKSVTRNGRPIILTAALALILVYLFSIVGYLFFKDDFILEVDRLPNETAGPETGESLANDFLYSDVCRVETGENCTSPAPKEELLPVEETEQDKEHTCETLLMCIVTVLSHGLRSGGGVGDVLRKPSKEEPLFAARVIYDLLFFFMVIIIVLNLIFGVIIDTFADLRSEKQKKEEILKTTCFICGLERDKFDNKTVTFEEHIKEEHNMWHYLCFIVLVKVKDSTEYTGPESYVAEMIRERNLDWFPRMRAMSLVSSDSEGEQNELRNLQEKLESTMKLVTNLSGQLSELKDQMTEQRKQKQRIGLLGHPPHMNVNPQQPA
Procedure, shortened: as §1, with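 “addition. Release measured by luminal fluorescence (ex 485/em 520 nm) as a fraction of the 1 μM ionomycin-releasable content.” for “addition.”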

[3] = biological target: Inositol 1,4,5-trisphosphate-gated calcium channel ITPR1 (Rattus norvegicus) (UniProt P29994); test: Agonist activity at rat IP3R1 expressed in chicken DT40 cells assessed as Ca2+ release at 50 uM relative to control

Compound Nc1ncnc2c1ncn2[C@@H]1O[C@H](CO)[C@@H](O[C@H]2O[C@H](CO)[C@@H](OP(=O)(O)O)[C@H](OP(=O)(O)O)[C@H]2O)[C@H]1OP(=O)(O)O [ADENOPHOSTIN A] has an EC50 [1] of 0.0028 µM.

O=P(O)(O)O[C@@H]1[C@@H](O)[C@H](O)[C@H](O)[C@H](O)[C@H]1OP(=O)(O)O showed an Activity [2] of 73% and an EC50 [1] of 8.63 µM.

Nc1ncnc2c1ncn2[C@@H]1O[C@H](CO)[C@@H](O[C@H]2O[C@H](CO)[C@@H](OP(=O)(O)O)[C@H](O)[C@H]2O)[C@H]1OP(=O)(O)O showed an Activity [3] of 53% and an EC50 [1] of 53 µM.

O=P(O)(O)O[C@H]1[C@H](OP(=O)(O)O)[C@@H](O)C(O)O[C@@H]1CO (stereo not given in full) was tested, and the Activity [2] was 72% and the EC50 [1] was 25.2 µM.

Work on Nc1ncnc2c1ncn2[C@@H]1O[C@H](CO)[C@@H](O[C@H]2O[C@H](CO)[C@@H](OP(=O)(O)O)[C@H](OP(=O)(O)O)[C@H]2O)[C@H]1O yielded an Activity [2] of 67% and an EC50 [1] of 0.107 µM.

Nc1ncnc2c1ncn2[C@@H]1O[C@H](CO)[C@@H](O[C@H]2O[C@H](CO)[C@@H](O)[C@H](OP(=O)(O)O)[C@H]2O)[C@H]1OP(=O)(O)O was tested, and the Activity [3] was 8%.
